{
  "source": "ChEMBL document CHEMBL1649212",
  "about": "“AI-2/LuxS is involved in increased biofilm formation by Streptococcus intermedius in the presence of antibiotics” (2009)",
  "key": {"[1]": {"tested_on": "Streptococcus intermedius", "experiment": "Antimicrobial activity against Streptococcus intermedius NCTC 11324 assessed as biofilm formation at 0.04 to 0.10 ug/ml", "format": "functional, organism-based", "summary_of_the_method": "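Wild-type NCTC 11324 was grown overnight in TSB and inoculated into TSB with ampicillin (0.02 to 0.10 μg/ml), ciprofloxacin (0.10 to 0.28 μg/ml) or tetracycline (0.05 to 0.30 μg/ml), added at time zero. Wells held plastic coverslips and were incubated 12 h at 37°C in 5% CO2 aerobic air. Biofilm was measured as described previously. Experiments were done three times in three parallels.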"}, "[2]": {"tested_on": "Streptococcus intermedius", "experiment": "Antimicrobial activity against Streptococcus intermedius NCTC 11324 assessed as growth inhibition at 0.16 ug/ml", "format": "functional", "summary_of_the_method": "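Broth microdilution MIC in ultra-low-binding 96-well plates, inoculum ≈4 × 10^5. Growth was read at 595 nm, and the MIC was taken as the lowest antibiotic concentration inhibiting growth.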"}, "[3]": {"tested_on": "Streptococcus intermedius", "experiment": "Antimicrobial activity against Streptococcus intermedius NCTC 11324 biofilm assessed as biofilm bacterial count at 0.02 ug/ml (Rvb =402.9 +/- 26.88 10^5 CFU/ml)", "format": "functional"}, "[4]": {"tested_on": "Streptococcus intermedius", "experiment": "Antimicrobial activity against Streptococcus intermedius NCTC 11324 biofilm assessed as biofilm bacterial count at 0.04 ug/ml (Rvb =402.9 +/- 26.88 10^5 CFU/ml)", "format": "functional"}, "[5]": {"tested_on": "Streptococcus intermedius", "experiment": "Antimicrobial activity against Streptococcus intermedius NCTC 11324 biofilm assessed as biofilm bacterial count at 0.06 ug/ml (Rvb =402.9 +/- 26.88 10^5 CFU/ml)", "format": "functional"}, "[6]": {"tested_on": "Streptococcus intermedius", "experiment": "Antimicrobial activity against Streptococcus intermedius SI006 biofilm harboring luxS mutant gene assessed as biofilm bacterial count at 0.02 ug/ml (Rvb =310.8 +/- 17.10 10^5 CFU/ml)", "format": "functional"}, "[7]": {"tested_on": "Streptococcus intermedius", "experiment": "Antimicrobial activity against Streptococcus intermedius SI006 biofilm harboring luxS mutant gene assessed as biofilm bacterial count at 0.04 ug/ml (Rvb =310.8 +/- 17.10 10^5 CFU/ml)", "format": "functional"}, "[8]": {"tested_on": "Streptococcus intermedius", "experiment": "Antimicrobial activity against Streptococcus intermedius SI006 biofilm harboring luxS mutant gene assessed as biofilm bacterial count at 0.06 ug/ml (Rvb =310.8 +/- 17.10 10^5 CFU/ml)", "format": "functional"}, "[9]": {"tested_on": "Streptococcus intermedius", "experiment": "Antimicrobial activity against Streptococcus intermedius SI006 biofilm harboring luxS mutant gene assessed as biofilm bacterial count at 0.02 ug/ml in presence of 0.8 nM autoinducer 4,5-dihydroxy-2,3-pentanedione (Rvb =413.7 +/- 24.47 10^5 CFU/ml)", "format": "functional"}, "[10]": {"tested_on": "Streptococcus intermedius", "experiment": "Antimicrobial activity against Streptococcus intermedius SI006 biofilm harboring luxS mutant gene assessed as biofilm bacterial count at 0.04 ug/ml in presence of 0.8 nM autoinducer 4,5-dihydroxy-2,3-pentanedione (Rvb =413.7 +/- 24.47 10^5 CFU/ml)", "format": "functional"}, "[11]": {"tested_on": "Streptococcus intermedius", "experiment": "Antimicrobial activity against Streptococcus intermedius SI006 biofilm harboring luxS mutant gene assessed as biofilm bacterial count at 0.06 ug/ml in presence of 0.8 nM autoinducer 4,5-dihydroxy-2,3-pentanedione (Rvb =413.7 +/- 24.47 10^5 CFU/ml)", "format": "functional"}, "[12]": {"tested_on": "Streptococcus intermedius", "experiment": "Antimicrobial activity against Streptococcus intermedius NCTC 11324 planktonic cells assessed as bacterial count at 0.06 ug/ml (Rvb =771.7 +/- 35.14 10^8 CFU/ml)", "format": "functional", "summary_of_the_method": "(§1)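 Planktonic wild-type cells were inoculated at ≈4 × 10^5 CFU/ml in TSB in ultra-low-binding plates. Media were without or with ampicillin (0.02 to 0.14 μg/ml), ciprofloxacin (0.10 to 0.35 μg/ml) or tetracycline (0.03 to 0.20 μg/ml). After 12 h at 37°C in 5% CO2 aerobic air, CFU were counted, run in parallel with the BacTiter-Glo ATP assay. Experiments were done three times in two parallels.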"}, "[13]": {"tested_on": "Streptococcus intermedius", "experiment": "Antimicrobial activity against Streptococcus intermedius NCTC 11324 planktonic cells assessed as bacterial count at 0.08 ug/ml (Rvb =771.7 +/- 35.14 10^8 CFU/ml)", "format": "functional", "summary_of_the_method": "as §1"}, "[14]": {"tested_on": "Streptococcus intermedius", "experiment": "Antimicrobial activity against Streptococcus intermedius NCTC 11324 planktonic cells assessed as bacterial count at 0.10 ug/ml (Rvb =771.7 +/- 35.14 10^8 CFU/ml)", "format": "functional", "summary_of_the_method": "as §1"}, "[15]": {"tested_on": "Streptococcus intermedius", "experiment": "Antimicrobial activity against Streptococcus intermedius NCTC 11324 planktonic cells assessed as bacterial count at 0.12 ug/ml (Rvb =771.7 +/- 35.14 10^8 CFU/ml)", "format": "functional", "summary_of_the_method": "as §1"}, "[16]": {"tested_on": "Streptococcus intermedius", "experiment": "Antimicrobial activity against Streptococcus intermedius SI006 planktonic cells harboring luxS mutant gene assessed as bacterial count at 0.06 ug/ml (Rvb =798.3 +/- 37.09 10^8 CFU/ml)", "format": "functional"}, "[17]": {"tested_on": "Streptococcus intermedius", "experiment": "Antimicrobial activity against Streptococcus intermedius SI006 planktonic cells harboring luxS mutant gene assessed as bacterial count at 0.08 ug/ml (Rvb =798.3 +/- 37.09 10^8 CFU/ml)", "format": "functional"}, "[18]": {"tested_on": "Streptococcus intermedius", "experiment": "Antimicrobial activity against Streptococcus intermedius SI006 planktonic cells harboring luxS mutant gene assessed as bacterial count at 0.10 ug/ml (Rvb =798.3 +/- 37.09 10^8 CFU/ml)", "format": "functional"}, "[19]": {"tested_on": "Streptococcus intermedius", "experiment": "Antimicrobial activity against Streptococcus intermedius SI006 planktonic cells harboring luxS mutant gene assessed as bacterial count at 0.12 ug/ml (Rvb =798.3 +/- 37.09 10^8 CFU/ml)", "format": "functional"}, "[20]": {"tested_on": "Streptococcus intermedius", "experiment": "Antimicrobial activity against Streptococcus intermedius SI006 planktonic cells harboring luxS mutant gene assessed as bacterial count at 0.06 ug/ml in presence of 0.8 nM autoinducer 4,5-dihydroxy-2,3-pentanedione (Rvb =793.3 +/- 42.40 10^8 CFU/ml)", "format": "functional"}, "[21]": {"tested_on": "Streptococcus intermedius", "experiment": "Antimicrobial activity against Streptococcus intermedius SI006 planktonic cells harboring luxS mutant gene assessed as bacterial count at 0.08 ug/ml in presence of 0.8 nM autoinducer 4,5-dihydroxy-2,3-pentanedione (Rvb =793.3 +/- 42.40 10^8 CFU/ml)", "format": "functional"}, "[22]": {"tested_on": "Streptococcus intermedius", "experiment": "Antimicrobial activity against Streptococcus intermedius SI006 planktonic cells harboring luxS mutant gene assessed as bacterial count at 0.10 ug/ml in presence of 0.8 nM autoinducer 4,5-dihydroxy-2,3-pentanedione (Rvb =793.3 +/- 42.40 10^8 CFU/ml)", "format": "functional"}, "[23]": {"tested_on": "Streptococcus intermedius", "experiment": "Antimicrobial activity against Streptococcus intermedius SI006 planktonic cells harboring luxS mutant gene assessed as bacterial count at 0.12 ug/ml in presence of 0.8 nM autoinducer 4,5-dihydroxy-2,3-pentanedione (Rvb =793.3 +/- 42.40 10^8 CFU/ml)", "format": "functional"}},
  "note": "Activity calls are given as the source filed them. The calls are words filed in the database; no cut-off is given here.",
  "data": [
    {"smiles": "CC1(C)S[C@@H]2[C@H](NC(=O)[C@H](N)c3ccccc3)C(=O)N2[C@H]1C(=O)O", "note": "[AMPICILLIN]", "values": [
      {"measurement": "Activity", "setting": "[1]", "value": "inactive"},
      {"measurement": "Activity", "setting": "[2]", "value": 0.16, "unit": "µg/mL"},
      {"measurement": "CFU", "setting": "[3]", "value": 486.2, "unit": "×10⁵ /ml"},
      {"measurement": "CFU", "setting": "[4]", "value": 621.6, "unit": "×10⁵ /ml"},
      {"measurement": "CFU", "setting": "[5]", "value": 894.7, "unit": "×10⁵ /ml"},
      {"measurement": "CFU", "setting": "[6]", "value": 324.1, "unit": "×10⁵ /ml"},
      {"measurement": "CFU", "setting": "[7]", "value": 268.6, "unit": "×10⁵ /ml"},
      {"measurement": "CFU", "setting": "[8]", "value": 162.1, "unit": "×10⁵ /ml"},
      {"measurement": "CFU", "setting": "[9]", "value": 459.5, "unit": "×10⁵ /ml"},
      {"measurement": "CFU", "setting": "[10]", "value": 686, "unit": "×10⁵ /ml"},
      {"measurement": "CFU", "setting": "[11]", "value": 819.2, "unit": "×10⁵ /ml"},
      {"measurement": "CFU", "setting": "[12]", "value": 61.2, "unit": "×10⁸ /ml"},
      {"measurement": "CFU", "setting": "[13]", "value": 43.3, "unit": "×10⁸ /ml"},
      {"measurement": "CFU", "setting": "[14]", "value": 45.3, "unit": "×10⁸ /ml"},
      {"measurement": "CFU", "setting": "[15]", "value": 20.7, "unit": "×10⁸ /ml"},
      {"measurement": "CFU", "setting": "[16]", "value": 41.8, "unit": "×10⁸ /ml"},
      {"measurement": "CFU", "setting": "[17]", "value": 16.4, "unit": "×10⁸ /ml"},
      {"measurement": "CFU", "setting": "[18]", "value": 10.3, "unit": "×10⁸ /ml"},
      {"measurement": "CFU", "setting": "[19]", "value": 8.5, "unit": "×10⁸ /ml"},
      {"measurement": "CFU", "setting": "[20]", "value": 48.7, "unit": "×10⁸ /ml"},
      {"measurement": "CFU", "setting": "[21]", "value": 39.1, "unit": "×10⁸ /ml"},
      {"measurement": "CFU", "setting": "[22]", "value": 39.6, "unit": "×10⁸ /ml"},
      {"measurement": "CFU", "setting": "[23]", "value": 18.4, "unit": "×10⁸ /ml"}
    ]}
  ]
}
